ARFGAP1 inh – inhibitors of rat ARFGAP1; Arfgap1-stimulated ARF1 GTP hydrolysis, GDP FP detection; Q62848; AID 651572; hit rate 0.26% among 360,000; inhibition, % at 16.5 µM;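 active means inhibition above a per-plate limit, mean inhibition of low control wells plus 3 SD, cut at about 25% in these data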
Target sequence (Q62848 1-136 limits assumed): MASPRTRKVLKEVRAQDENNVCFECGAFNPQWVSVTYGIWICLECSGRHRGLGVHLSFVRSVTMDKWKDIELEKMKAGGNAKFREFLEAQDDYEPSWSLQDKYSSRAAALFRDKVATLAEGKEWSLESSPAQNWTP
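Material: truncated rat Arfgap1 GAP domain; Incubation: compound-enzyme preincubation 20 min, reaction 120 min, detection 60 min, 25 °C; Read-out: percent inhibition of Arfgap1-stimulated GTP hydrolysis; Technique: FP, GDP Alexa 633 tracer displaced from anti-GDP antibody, 620/688 nm; Controls: No-Arfgap1 wells (100%) versus DMSO full-reaction wells (0%); Replication: single well per compound.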
ASAP1 GAP inh – inhibitors of human ASAP1 ArfGAP activity; Q9ULH1; ASAP1-stimulated ARF1 GTP hydrolysis, GDP FP detection; inhibition, % at 16.5 µM; hit rate 0.19% among 360,000; AID 624377; in the data active means inhibition above about 25%
Target sequence (Q9ULH1 325-724 limits assumed): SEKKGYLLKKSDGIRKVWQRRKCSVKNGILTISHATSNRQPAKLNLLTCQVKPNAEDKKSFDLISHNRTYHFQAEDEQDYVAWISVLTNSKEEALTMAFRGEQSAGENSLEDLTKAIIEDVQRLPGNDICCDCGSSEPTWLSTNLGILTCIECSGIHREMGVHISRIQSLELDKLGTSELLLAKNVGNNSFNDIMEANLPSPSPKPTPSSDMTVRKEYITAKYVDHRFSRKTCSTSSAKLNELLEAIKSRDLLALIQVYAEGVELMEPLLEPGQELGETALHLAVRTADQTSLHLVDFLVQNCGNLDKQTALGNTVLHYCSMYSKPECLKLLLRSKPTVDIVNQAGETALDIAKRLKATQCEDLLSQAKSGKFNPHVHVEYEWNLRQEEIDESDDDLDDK
LEDGF integ inh – blocks HIV-1 LEDGF/p75-dependent DNA integration; TR-FRET IN-LEDGF/p75 DNA integration, Eu/Cy5; inhibition, % at 3.7 µM; hit rate 0.64% among 370,000;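 active means inhibition above the screen-wide mean plus 3 SD, cut at about 13% in these data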;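 further: signal is the Cy5 over europium emission ratio at 671 and 618 nm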
TDP2 inh – blocks human TDP2 phosphodiesterase activity; AID 720702; hit rate 0.34% among 370,000; inhibition, % at 12.8 µM; O95551; recombinant TDP2, T5PNP hydrolysis, p-nitrophenol absorbance 415 nm;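 active means inhibition above the mean of all tested compounds plus 3 SD, set per campaign, cut at about 25% in these data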
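Assay system: recombinant human TDP2 / Reagent: T5PNP substrate at 5 mM, a TopII-DNA adduct mimic / Measured by: epi absorbance from released p-nitrophenol / Evaluation: % inhibition relative to enzyme-containing and enzyme-free wells / Control set: enzyme-free and DMSO wells / Replicates: each compound tested once, singlicate / Schedule: enzyme reaction with compound for 2 h at 37 °C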
CASP6 VEID inh – blocks human caspase-6 cleavage activity; P55212; purified caspase-6, Z-VEID-R110 cleavage fluorescence; inhibition, % at 12.5 µM; hit rate 0.53% among 350,000; AID 686996;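 active means mean inhibition across replicates at least about 35%, with every replicate also reaching that limit, limit read from the data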
IN multimer act – counter-screen for LEDGF/p75 integration inhibitors: HIV-1 integrase multimerization activators | TR-FRET HIV-1 integrase multimerization, biochemical | shares compounds with LEDGF integ inh | AID 1053131 | activation, % at 7.7 µM | hit rate 17% among 2,000; in the data active means activation above about 8.9%
TRFRET interf – counter-screen for LEDGF/p75 integration inhibitors: TR-FRET optical interference; shares compounds with LEDGF integ inh; TR-FRET optical interference counterscreen, HIV-1 IN multimerization; inhibition, % at 7.7 µM; 2,000 tested, under 10 active; AID 1053135;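 active means inhibition above the mean over all tested compounds plus 3 SD, which no compound reached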
IN-LEDGF confirm – LEDGF/p75-dependent HIV-1 integration inhibition, confirmation; inhibition, % at 3.7 µM; hit rate 36% among 2,000; AID 1053136; TR-FRET LEDGF/p75-dependent HIV-1 integration, biochemical; shares compounds with LEDGF integ inh; in the data active means inhibition above about 14%
Each line names hits and unclear results; the compound was inactive in the other large screens (follow-up assays come after a bar, where shown). This is a sample that favours compounds with a hit; in the whole collection about 1.3% have one here.

CN(C)c1nc(N/N=C/c2c[nH]c3ccccc23)nc(N2CCOCC2)n1	none
O=c1oc(/C=C/c2ccco2)nc2sc3c(c12)CCC3	LEDGF integ inh 25 (no result: CASP6 VEID inh) | IN multimer act inactive | TRFRET interf inactive | IN-LEDGF confirm inactive
Oc1c(Br)cc(Cl)cc1C=Nc1ccc(N2CCOCC2)cc1	LEDGF integ inh 19 | IN multimer act inactive | TRFRET interf inactive | IN-LEDGF confirm 25
C/C(=N\NC(=S)NC1CCCCC1)c1ccc(OC(F)F)cc1OC(F)F	none
CCN(CC)c1ccc(N=C2C=CC(=O)C=C2NC(C)=O)cc1	LEDGF integ inh 73 | IN multimer act 36 | TRFRET interf inactive | IN-LEDGF confirm 35
Cc1nc([N+](=O)[O-])c(Br)n1Cc1ccccc1	none
CCNC(=S)NNC(=O)c1cc(-c2cccc(C)c2)nc2ccccc12	none
COCC#Cc1ccc2c(c1)O[C@@H](CN(C)C(=O)C1CCCCC1)[C@@H](C)CN([C@@H](C)CO)S2(=O)=O	none (no result: ARFGAP1 inh, ASAP1 GAP inh, LEDGF integ inh, TDP2 inh)
O=C(CCc1ccccc1)N=C1SC2CS(=O)(=O)CC2N1c1ccccc1 (stereo unspecified)	none
Cc1cccc(NC(=S)Nc2ccc(N3CCOCC3)cc2)c1C	LEDGF integ inh 21 (no result: CASP6 VEID inh) | IN multimer act inactive | TRFRET interf inactive | IN-LEDGF confirm inactive
CCO[C@@H]1OC(C(=O)N2CCCCCCC2)=C[C@H](c2ccc3c(c2)OCO3)[C@H]1CCCO	none
O=C1C2C(C(=O)N1/N=C/c1cc([N+](=O)[O-])c(O)cc1O)C1C=CC2C12CC2 (stereo unspecified)	LEDGF integ inh 18, CASP6 VEID inh 76 | IN multimer act inactive | TRFRET interf inactive | IN-LEDGF confirm 20
Cc1ccc(S(=O)(=O)N2CCN(C(=O)COC(=O)c3cccnc3Cl)CC2)c(C)c1	LEDGF integ inh 66 | IN multimer act inactive | TRFRET interf inactive | IN-LEDGF confirm inactive
O=C1/C(=C/c2ccco2)SC(=S)N1CC1CCCO1 (stereo unspecified)	LEDGF integ inh 16, CASP6 VEID inh 61 | IN multimer act inactive | TRFRET interf inactive | IN-LEDGF confirm 15
COc1cc(N=C2C(=O)N3CCCc4cccc2c43)cc(OC)c1	none (no result: CASP6 VEID inh)
CC1NC(=O)NC1CCCCCC(=O)Nc1ccc(F)cc1 (stereo unspecified)	LEDGF integ inh 84 | IN multimer act inactive | TRFRET interf inactive | IN-LEDGF confirm 93
O=C(Nc1ccncc1)Nc1cccc(Cl)c1	none
O=C(c1ccc(F)cc1)N(Cc1ccco1)C1CCS(=O)(=O)C1 (stereo unspecified)	none
COc1ccc(-c2c(-c3cc(OC)cc(OC)c3)n(C)c3ccc(-c4cnc(N)nc4)cc23)cc1	none
Cc1cc(C)c(NC(=O)CCCn2c(=O)oc3ccccc32)c(C)c1	none
C/C(=N\NS(=O)(=O)c1ccc(C(C)(C)C)cc1)c1ccccc1	none
CCC(=O)N1[C@H](CO)[C@@H](c2ccccc2)[C@H]1CNC(=O)CN1CCOCC1	none (no result: ARFGAP1 inh, ASAP1 GAP inh, LEDGF integ inh, TDP2 inh)
O=C(CCCC(=O)c1ccccc1)Nc1ccc(F)cc1	none
O=C(COC(=O)Cc1ccsc1)NCc1ccccc1	LEDGF integ inh 30 (no result: CASP6 VEID inh) | IN multimer act inactive | TRFRET interf inactive | IN-LEDGF confirm inactive
COc1ccc(-n2nc(C(=O)O)cc2-c2ccccc2)cc1	LEDGF integ inh 29 | IN multimer act inactive | TRFRET interf inactive | IN-LEDGF confirm inactive
COc1ccc(N(C(C)C(=O)N/N=C/c2cccnc2)S(C)(=O)=O)cc1 (stereo unspecified)	LEDGF integ inh 35 | IN multimer act inactive | TRFRET interf inactive | IN-LEDGF confirm inactive
Nc1scc2c(C(=O)N/N=C/c3ccc(Cl)cc3)nn(-c3ccccc3)c(=O)c12	LEDGF integ inh 13 (no result: CASP6 VEID inh) | IN multimer act inactive | TRFRET interf inactive | IN-LEDGF confirm inactive

High-throughput results (PubChem BioAssay)
